Laboratory results as given in ChEMBL document CHEMBL3044526, “Synthesis, fungicidal activity, and QSAR of pyridazinonethiadiazoles” (2002).

tested on: Puccinia recondita; test: Antifungal activity against Puccinia recondita wheat leaves treated as foliar spray after 10 days relative to triadimefon; format: functional
Method in brief: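 Susceptible wheat cv. Ming-Xian 169 (10 germinating seeds per pot) was grown in a greenhouse at 15-20 °C and inoculated with P. recondita, then held 24 h in a moist chamber. Once the leaves were dry, each pot got a 10 mL spray of compound solution. Percent disease control versus untreated pots was scored 10 days later, in triplicate. Triadimefon (100 ppm) was run alongside. D = lg[a/(100−a)] − lg Mw.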

Structure (SMILES)	inhibition (INH) [%]
Cc1cc(=O)c(-c2nnc(Nc3cccc(C(F)(F)F)c3)s2)nn1-c1ccccc1Cl	70
Cc1cc(=O)c(-c2nnc(Nc3ccccc3F)s2)nn1-c1ccccc1Cl	10
Cc1cc(=O)c(-c2nnc(Nc3ccccc3)s2)nn1-c1ccccc1Cl	10
Cc1cc(=O)c(-c2nnc(Nc3ccccc3F)s2)nn1-c1ccccc1	50
Cc1cc(=O)c(-c2nnc(Nc3cccc(C(F)(F)F)c3)s2)nn1-c1ccccc1	60
Cc1cc(=O)c(-c2nnc(Nc3cccc(C(F)(F)F)c3)s2)nn1-c1c(Cl)cccc1Cl	50
Cc1cc(=O)c(-c2nnc(Nc3ccccc3F)s2)nn1-c1c(Cl)cccc1Cl	30
Cc1cc(=O)c(-c2nnc(Nc3cccc(C(F)(F)F)c3)s2)nn1-c1ccc(Cl)cc1	60
Cc1cc(=O)c(-c2nnc(Nc3ccccc3F)s2)nn1-c1ccc(Cl)cc1	50
Cc1cc(=O)c(-c2nnc(Nc3ccccc3F)s2)nn1-c1cc(Cl)c(Cl)cc1Cl	60
Cc1cc(=O)c(-c2nnc(Nc3cccc(C(F)(F)F)c3)s2)nn1-c1cc(Cl)c(Cl)cc1Cl	70
Cc1ccc(-n2nc(-c3nnc(Nc4cccc(C(F)(F)F)c4)s3)c(=O)cc2C)c(C)c1	90
Cc1ccc(-n2nc(-c3nnc(Nc4ccccc4F)s3)c(=O)cc2C)c(C)c1	90
Cc1cc(=O)c(-c2nnc(Nc3ccccc3F)s2)nn1-c1ccc(Cl)cc1Cl	80
Cc1cc(=O)c(-c2nnc(Nc3cccc(C(F)(F)F)c3)s2)nn1-c1ccc(Cl)cc1Cl	90
Cc1cc(=O)c(-c2nnc(Nc3ccccc3)s2)nn1-c1ccc(Cl)cc1Cl	20
